Assay [1] deals with Candida albicans. The assay can be described thus: Antimicrobial activity against Candida albicans after 48 hrs by broth dilution method. It is filed as functional. The procedure, abridged: (§1)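 MIC by broth dilution: the lowest concentration (highest dilution) that arrested bacterial or fungal growth. Strains were E. coli ATCC-25922, S. aureus ATCC-25923, P. aeruginosa ATCC-27853 and C. albicans.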

In assay [2] the test system is Pseudomonas aeruginosa. The assay can be described thus: Antimicrobial activity against Pseudomonas aeruginosa ATCC 27853 after 24 hrs by disk diffusion method. The class given is functional. In outline: (§2)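 Zone of inhibition by disc diffusion against E. coli ATCC-25922, S. aureus ATCC-25923, P. aeruginosa ATCC-27853 and recultured Klebsiella pneumoniae.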
In assay [3] the test system is Candida albicans. The assay can be described thus: Antimicrobial activity against Candida albicans after 48 hrs by agar dilution method. It is filed as functional. The procedure, abridged: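 Candida albicans tested by agar dilution, with compounds in DMSO.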
The test system of assay [4] is Pseudomonas aeruginosa. Nature of the assay: Antimicrobial activity against Pseudomonas aeruginosa ATCC 27853 after 24 hrs by broth dilution method. The class given is functional. The note with it: ATCC 27853, 24 h. In outline: as §1
Assay [5] concerns Klebsiella pneumoniae. Nature of the assay: Antimicrobial activity against Klebsiella pneumoniae after 24 hrs by disk diffusion method. The class given is functional. In outline:
as §2

Assay [6] deals with Staphylococcus aureus. Nature of the assay: Antimicrobial activity against Staphylococcus aureus ATCC 25923 after 24 hrs by disk diffusion method. It is filed as functional. In outline:
as §2

Assay [7] has as its system Escherichia coli. Nature of the assay: Antimicrobial activity against Escherichia coli ATCC […] after 24 hrs by broth dilution method. It is filed as functional. The procedure, abridged: as §1
The test system of assay [8] is Escherichia coli. The assay can be described thus: Antimicrobial activity against Escherichia coli ATCC […] after 24 hrs by disk diffusion method. It is filed as functional. The procedure, abridged: as §2
Assay [9] concerns Staphylococcus aureus. The assay can be described thus: Antimicrobial activity against Staphylococcus aureus ATCC 25923 after 24 hrs by broth dilution method. The class given is functional. The note with it: ATCC 25923, 24 h. The procedure, abridged: as §1
The test system of assay [10] is Klebsiella pneumoniae. Nature of the assay: Antimicrobial activity against Klebsiella pneumoniae at 100 ug/ml after 24 hrs by broth dilution method. The class given is functional, organism-based.
In assay [11] the test system is Pseudomonas aeruginosa. Nature of the assay: Antimicrobial activity against Pseudomonas aeruginosa ATCC 27853 at 100 ug/ml after 24 hrs by broth dilution method. It is filed as functional, organism-based.
Assay [12] relates to Klebsiella pneumoniae. The assay can be described thus: Antimicrobial activity against Klebsiella pneumoniae after 24 hrs by broth dilution method.

In brackets after ≈: the same amount, converted by molar mass. Activity calls are given as the source filed them. No cut-off for these calls is given here.

With `COc1ccc(OC)c(/C=N/NC(=O)c2cc(Cl)c(Cl)[nH]2)c1`, the MIC with Candida albicans [1] stood at 12.5 µg/mL (≈ 36.5 µM); in the assay with Pseudomonas aeruginosa [4], 25 µg/mL (≈ 73.1 µM); with Escherichia coli [7] it was 3.12 µg/mL (≈ 9.13 µM); against Staphylococcus aureus [9], 1.56 µg/mL (≈ 4.56 µM). For the same compound, the “diameter of the inhibition zone (DIZ)” value in the assay on Pseudomonas aeruginosa [2] was determined as 13 mm; with Candida albicans [3], 24 mm; in the assay on Klebsiella pneumoniae [5] it was 18 mm; in the assay on Staphylococcus aureus [6] it was 24 mm; with Escherichia coli [8], 20 mm.
`O=C(N/N=C/c1ccco1)c1cc(Cl)c(Cl)[nH]1`: the MIC in the assay with Candida albicans [1] came out at 12.5 µg/mL (≈ 45.9 µM); with Pseudomonas aeruginosa [4] it was 25 µg/mL (≈ 91.9 µM); in the assay with Escherichia coli [7], 3.12 µg/mL (≈ 11.5 µM); against Staphylococcus aureus [9] it was 1.56 µg/mL (≈ 5.73 µM). The “diameter of the inhibition zone (DIZ)” value was 24 mm in the assay on Pseudomonas aeruginosa [2]; 23 mm in the assay on Candida albicans [3]; 20 mm in the assay on Klebsiella pneumoniae [5]; 26 mm in the assay with Staphylococcus aureus [6]; 24 mm in the assay with Escherichia coli [8].
`O=C(N/N=C/c1ccccc1)c1cc(Cl)c(Cl)[nH]1`: the MIC is 12.5 µg/mL (≈ 44.3 µM) against Candida albicans [1], 50 µg/mL (≈ 177 µM) against Pseudomonas aeruginosa [4], 12.5 µg/mL (≈ 44.3 µM) against Escherichia coli [7] and 3.12 µg/mL (≈ 11.1 µM) against Staphylococcus aureus [9]. Also, the “diameter of the inhibition zone (DIZ)” value in the assay on Pseudomonas aeruginosa [2] turned out to be 18 mm; with Candida albicans [3], 23 mm; in the assay with Klebsiella pneumoniae [5], 17 mm; with Staphylococcus aureus [6], 16 mm; in the assay on Escherichia coli [8], 11 mm.
Consider `COc1ccc(/C=C/C(=O)c2ccc(Cl)[nH]2)cc1OC`, for which the values for the MIC in the assay with Candida albicans [1], against Escherichia coli [7] and in the assay with Staphylococcus aureus [9] were 100 µg/mL (≈ 343 µM), 25 µg/mL (≈ 85.7 µM) and 25 µg/mL (≈ 85.7 µM), respectively. Moreover, the figures for the “diameter of the inhibition zone (DIZ)” value with Candida albicans [3], in the assay on Staphylococcus aureus [6] and with Escherichia coli [8] were 14 mm, 13 mm and 13 mm, respectively. Moreover, the result with Klebsiella pneumoniae [10] and in the assay on Pseudomonas aeruginosa [11] was inactive.
Consider `O=C(N/N=C/c1ccccc1O)c1cc(Cl)c(Cl)[nH]1`, for which the MIC in the assay with Candida albicans [1] came out at 12.5 µg/mL (≈ 41.9 µM); against Pseudomonas aeruginosa [4] it was 50 µg/mL (≈ 168 µM); with Escherichia coli [7] it was 3.12 µg/mL (≈ 10.5 µM); against Staphylococcus aureus [9], 1.56 µg/mL (≈ 5.23 µM). Besides, the “diameter of the inhibition zone (DIZ)” value in the assay with Pseudomonas aeruginosa [2] was determined as 18 mm; in the assay with Candida albicans [3], 16 mm; in the assay on Klebsiella pneumoniae [5], 19 mm; in the assay on Staphylococcus aureus [6], 22 mm; in the assay on Escherichia coli [8], 18 mm.
Consider `COc1ccc(/C=C/C(=O)c2cc(Cl)c(Cl)[nH]2)cc1`, for which the MIC worked out at 50 µg/mL (≈ 169 µM) with Candida albicans [1], 100 µg/mL (≈ 338 µM) against Pseudomonas aeruginosa [4], 12.5 µg/mL (≈ 42.2 µM) in the assay on Escherichia coli [7] and 12.5 µg/mL (≈ 42.2 µM) in the assay on Staphylococcus aureus [9]. Further, the “diameter of the inhibition zone (DIZ)” value with Pseudomonas aeruginosa [2] is 17 mm; in the assay with Candida albicans [3], 12 mm; with Klebsiella pneumoniae [5], 18 mm; with Staphylococcus aureus [6], 20 mm; in the assay on Escherichia coli [8], 13 mm.
As for `O=C(/C=C/c1ccc(Cl)cc1)c1cc(Cl)c(Cl)[nH]1`, the MIC with Candida albicans [1] amounted to 50 µg/mL (≈ 166 µM); with Pseudomonas aeruginosa [4], 25 µg/mL (≈ 83.2 µM); in the assay with Escherichia coli [7], 6.25 µg/mL (≈ 20.8 µM); in the assay with Staphylococcus aureus [9] it was 3.12 µg/mL (≈ 10.4 µM). For the same compound, the “diameter of the inhibition zone (DIZ)” value is on record as 16 mm in the assay with Pseudomonas aeruginosa [2]; 14 mm in the assay with Candida albicans [3]; 17 mm in the assay on Klebsiella pneumoniae [5]; 25 mm in the assay on Staphylococcus aureus [6]; 16 mm in the assay on Escherichia coli [8].
For `O=C(/C=C/c1ccco1)c1ccc(Cl)[nH]1`, the minimum inhibitory concentration (MIC) against Candida albicans [1] was 100 µg/mL (≈ 451 µM); against Escherichia coli [7], 12.5 µg/mL (≈ 56.4 µM); in the assay with Staphylococcus aureus [9], 25 µg/mL (≈ 113 µM). The results for the “diameter of the inhibition zone (DIZ)” value in the assay with Candida albicans [3], in the assay with Staphylococcus aureus [6] and in the assay with Escherichia coli [8] were 10 mm, 15 mm and 16 mm, respectively. Besides, the outcome in the assay with Klebsiella pneumoniae [10] and in the assay with Pseudomonas aeruginosa [11] was inactive.
`O=C(O)c1cn(C2CC2)c2cc(N3CCNCC3)c(F)cc2c1=O` [CIPROFLOXACIN]: the MIC with Pseudomonas aeruginosa [4] stood at 3.12 µg/mL (≈ 9.43 µM); against Klebsiella pneumoniae [12], 1.56 µg/mL (≈ 4.71 µM); in the assay on Escherichia coli [7] it was 1.06 µg/mL (≈ 3.2 µM); against Staphylococcus aureus [9], 1.56 µg/mL (≈ 4.71 µM). Also, the Zone of inhibition in the assay on Klebsiella pneumoniae [5] (Klebsiella pneumoniae, 24 h) worked out at 26 mm; with Escherichia coli [8] (Escherichia coli, ATCC 2522, 24 h) it was 25 mm. In the assay on Staphylococcus aureus [6] (Staphylococcus aureus, ATCC 25923, 24 h), the diameter of the inhibition zone (DIZ) came to 20 mm.
For `COc1ccc(/C=N/NC(=O)c2cc(Cl)c(Cl)[nH]2)cc1`, the MIC against Candida albicans [1] was determined as 12.5 µg/mL (≈ 40 µM); with Pseudomonas aeruginosa [4], 25 µg/mL (≈ 80.1 µM); against Escherichia coli [7] it was 12.5 µg/mL (≈ 40 µM); with Staphylococcus aureus [9], 6.25 µg/mL (≈ 20 µM). In addition, the “diameter of the inhibition zone (DIZ)” value was 20 mm in the assay with Pseudomonas aeruginosa [2]; 24 mm with Candida albicans [3]; 16 mm with Klebsiella pneumoniae [5]; 20 mm in the assay on Staphylococcus aureus [6]; 19 mm in the assay with Escherichia coli [8].
As for `COc1ccc(/C=C/C(=O)c2ccc(Cl)[nH]2)cc1`, the MIC in the assay with Candida albicans [1] worked out at 100 µg/mL (≈ 382 µM); in the assay on Escherichia coli [7] it was 50 µg/mL (≈ 191 µM); against Staphylococcus aureus [9], 25 µg/mL (≈ 95.5 µM). The results for the “diameter of the inhibition zone (DIZ)” value in the assay on Candida albicans [3], with Staphylococcus aureus [6] and with Escherichia coli [8] were 14 mm, 17 mm and 10 mm, respectively. For the same compound, the outcome in the assay on Klebsiella pneumoniae [10] and with Pseudomonas aeruginosa [11] was inactive.
Take `O=C(/C=C/c1ccco1)c1cc(Cl)c(Cl)[nH]1`: the MIC was found to be 50 µg/mL (≈ 195 µM) against Candida albicans [1], 25 µg/mL (≈ 97.6 µM) against Pseudomonas aeruginosa [4], 3.12 µg/mL (≈ 12.2 µM) in the assay with Escherichia coli [7] and 1.56 µg/mL (≈ 6.09 µM) in the assay with Staphylococcus aureus [9]. The “diameter of the inhibition zone (DIZ)” value in the assay with Pseudomonas aeruginosa [2] was 17 mm; in the assay with Candida albicans [3], 14 mm; with Klebsiella pneumoniae [5], 15 mm; in the assay on Staphylococcus aureus [6] it was 25 mm; in the assay with Escherichia coli [8] it was 21 mm.
Take `COc1ccc(/C=C/C(=O)c2cc(Cl)c(Cl)[nH]2)cc1OC`: the MIC with Candida albicans [1] was 50 µg/mL (≈ 153 µM); in the assay on Pseudomonas aeruginosa [4], 25 µg/mL (≈ 76.6 µM); against Escherichia coli [7] it was 6.25 µg/mL (≈ 19.2 µM); against Staphylococcus aureus [9] it was 3.12 µg/mL (≈ 9.58 µM). Further, the “diameter of the inhibition zone (DIZ)” value with Pseudomonas aeruginosa [2] worked out at 17 mm; in the assay with Candida albicans [3], 18 mm; in the assay with Klebsiella pneumoniae [5] it was 18 mm; with Staphylococcus aureus [6], 24 mm; with Escherichia coli [8], 15 mm.
Consider `COc1ccc(OC)c(/C=C/C(=O)c2cc(Cl)c(Cl)[nH]2)c1`, for which the MIC was 50 µg/mL (≈ 153 µM) with Candida albicans [1], 100 µg/mL (≈ 307 µM) against Pseudomonas aeruginosa [4], 6.25 µg/mL (≈ 19.2 µM) against Escherichia coli [7] and 6.25 µg/mL (≈ 19.2 µM) against Staphylococcus aureus [9]. Also, the “diameter of the inhibition zone (DIZ)” value with Pseudomonas aeruginosa [2] came to 15 mm; with Candida albicans [3], 15 mm; in the assay with Klebsiella pneumoniae [5], 16 mm; in the assay with Staphylococcus aureus [6], 22 mm; in the assay with Escherichia coli [8] it was 20 mm.

For the origin of these results see ChEMBL document CHEMBL1255544, “Synthesis and evaluation of novel chloropyrrole molecules designed by molecular hybridization of common pharmacophores as potential antimicrobial agents” (2010).
